# Test results reported in ChEMBL document CHEMBL5608238, “Discovery of Thiophene Derivatives as Potent, Orally Bioavailable, and Blood-Brain Barrier-Permeable Ebola Virus Entry Inhibitors” (J Med Chem, 2024).
# How the values were obtained:
# [1] = test system: Ebolavirus; experiment: Antiviral activity against EBOV infected in HeLa cells; type: functional, organism-based; details: Orthoebolavirus
# [2] = test system: Ebolavirus; experiment: Antiviral activity against EBOV Kikwit infected in HeLa cells; type: functional, organism-based; details: Orthoebolavirus
# [3] = Selectivity index, ratio of CC50 for african green monkey Vero E6 cells to EC50 for wild type Zaire EBOV Mayinga 1976 infected in Vero E6 cells; type: toxicity, cell-based; details: read-out: Ratio CC50/EC50
# [4] = Selectivity index, ratio of CC50 for african green monkey Vero E6 cells to EC50 for EBOV-GP pseudotyped virus infected in Vero E6 cells; type: toxicity, cell-based; details: read-out: Ratio CC50/EC50
# [5] = Cytotoxicity against african green monkey Vero E6 cells; type: toxicity, cell-based, Vero C1008; details: chlorocebus sabaeus
# [6] = Selectivity index, ratio of CC50 for african green monkey Vero E6 cells to EC50 for EBOV infected in Vero E6 cells; type: toxicity, cell-based; details: read-out: Ratio CC50/EC50
# [7] = Tmax in BALB/c mouse plasma at 10 mg/kg, ip measured upto 24 hrs by LC-MS/MS analysis; type: ADME, organism-based; details: in vivo
# Summary of the method: (§1)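 Male BALB/c mice (8–12 weeks, 20–35 g) were given a single dose of test compound solution, either 10 mg/kg i.p. or 50 mg/kg p.o., at 10 mL/kg. Blood and then brain were taken from three mice per time point up to 24 h postdose. Plasma and brain levels were measured by LC–MS/MS, and parameters came from noncompartmental analysis.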
# [8] = Drug concentration in BALB/c mouse plasma at 10 mg/kg, ip measured upto 24 hrs by LC-MS/MS analysis; type: ADME, organism-based; summary of the method: as §1
# [9] = AUClast in BALB/c mouse plasma at 50 mg/kg, po measured upto 24 hrs by LC-MS/MS analysis; type: ADME, organism-based; details: in vivo; summary of the method: as §1
# [10] = AUClast in BALB/c mouse brain at 10 mg/kg, ip measured upto 24 hrs by LC-MS/MS analysis; type: ADME, organism-based; details: in vivo; summary of the method: as §1
# [11] = Drug concentration in BALB/c mouse brain at 10 mg/kg, ip measured upto 24 hrs by LC-MS/MS analysis; type: ADME, organism-based; details: read-out: Ct; summary of the method: as §1
# [12] = Cmax in BALB/c mouse plasma at 50 mg/kg, po measured upto 24 hrs by LC-MS/MS analysis; type: ADME, organism-based; details: in vivo; summary of the method: as §1
# [13] = Cmax in BALB/c mouse brain at 50 mg/kg, po measured upto 24 hrs by LC-MS/MS analysis; type: ADME, organism-based; details: in vivo; summary of the method: as §1
# [14] = Tmax in BALB/c mouse brain at 10 mg/kg, ip measured upto 24 hrs by LC-MS/MS analysis; type: ADME, organism-based; details: in vivo; summary of the method: as §1
# [15] = Tmax in BALB/c mouse brain at 50 mg/kg, po measured upto 24 hrs by LC-MS/MS analysis; type: ADME, organism-based; details: in vivo; summary of the method: as §1
# [16] = Drug concentration in BALB/c mouse brain at 50 mg/kg, po measured upto 24 hrs by LC-MS/MS analysis; type: ADME, organism-based; details: read-out: Ct; summary of the method: as §1
# [17] = AUClast in BALB/c mouse brain at 50 mg/kg, po measured upto 24 hrs by LC-MS/MS analysis; type: ADME, organism-based; details: in vivo; summary of the method: as §1
# [18] = Drug concentration in BALB/c mouse plasma at 50 mg/kg, po measured upto 24 hrs by LC-MS/MS analysis; type: ADME, organism-based; summary of the method: as §1
# [19] = AUClast in BALB/c mouse plasma at 10 mg/kg, ip measured upto 24 hrs by LC-MS/MS analysis; type: ADME, organism-based; details: in vivo; summary of the method: as §1
# [20] = Tmax in BALB/c mouse plasma at 50 mg/kg, po measured upto 24 hrs by LC-MS/MS analysis; type: ADME, organism-based; details: in vivo; summary of the method: as §1
# [21] = test system: Ebolavirus; experiment: Antiviral activity against EBOV-GP pseudotyped virus infected in Vero E6 cells preincubated with cells for 1 hr followed by viral addition and measured after 24 hrs by Steady-Glo microplate luminometer analysis; type: functional, organism-based; details: Orthoebolavirus, Vero C1008
# Summary of the method: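 VeroE6 cells (2 × 10⁴/well) were treated with compound at 10 nM–10 μM for 1 h at 37 °C, then infected with 5000 TCID of EBOV Mayinga GP-pseudotyped rVSVΔG-luciferase. Luciferase was read by Steady-Glo after 24 h.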
# [22] = test system: Ebolavirus; experiment: Antiviral activity against EBOV Zaire Kikwit infected in Huh-7 cells incubated for 48 to 72 hrs; type: functional, organism-based; details: Orthoebolavirus
# [23] = Toxicity in C57BL/6 mouse assessed as decrease in feed consumption at 100 mg/kg, po measured after 4 days; type: organism-based; details: in vivo, 96 h, time 4 day
# Summary of the method: (§2)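 Male and female C57BL/6 mice (3/sex/group) got a single oral gavage dose of 50, 100 or 250 mg/kg at 10 mL/kg, in 7.5% NMP, 7.5% Solutol HS-15, 25% PEG-400 and 60% RO water. Controls received vehicle. Clinical signs, body weight, percent weight gain and feed consumption were followed for 4 days, then survivors underwent euthanasia and gross pathology.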
# [24] = Toxicity in C57BL/6 mouse assessed as mortality at 250 mg/kg, po measured after 4 days; type: organism-based; details: in vivo, 96 h, time 4 day; summary of the method: as §2
# [25] = Toxicity in C57BL/6 mouse assessed as decrease in body weight gain at 100 mg/kg, po measured after 4 days; type: organism-based; details: in vivo, 96 h, time 4 day; summary of the method: as §2
# [26] = Toxicity in C57BL/6 mouse assessed as tolerability at 50 mg/kg, po measured after 4 days; type: organism-based; details: in vivo, 96 h, time 4 day; summary of the method: as §2
# [27] = test system: Ebolavirus; experiment: Antiviral activity against eGFP-EBOV infected in Vero E6 cells incubated for 48 hrs by spectrofluorometer assay; type: functional, organism-based; details: Orthoebolavirus, Vero C1008, 48 h
structure (smiles),measurement,setting,value
CCC(CC)COC(=O)[C@H](C)N[P@](=O)(OC[C@H]1O[C@@](C#N)(c2ccc3c(N)ncnn23)[C@H](O)[C@@H]1O)Oc1ccccc1,EC50,[1],0.14 µM
Nc1ncnc2c([C@@H]3N[C@H](CO)[C@@H](O)[C@H]3O)c[nH]c12,EC50,[2],11.8 µM
O=C(Nc1ccccc1)c1ccc(-c2cccc(OC3CCNCC3)c2)s1,selectivity ratio,[3],113
same,selectivity ratio,[4],4.7
NC(=O)c1nc(F)c[nH]c1=O,CC50,[5],> 1000 µM
same,selectivity ratio,[6],14.9
O=C(Nc1ccccc1)c1ccc(-c2ccccc2OC2CCNCC2)s1,Tmax,[7],0.25 h
same,concentration at 24 h,[8],0.32 µM
same,AUClast,[9],0.54178 µg·h/mL
same,AUClast,[10],0.60009 µg·h/mL
same,concentration at 24 h,[11],0.33 µM
same,Cmax,[12],0.11231 µg/mL
same,Cmax,[13],0.3167 µg/mL
same,Tmax,[14],2 h
same,Tmax,[15],6 h
same,concentration at 24 h,[16],0.81 µM
same,AUClast,[17],3.34142 µg·h/mL
same,concentration at 24 h,[18],0.29 µM
same,AUClast,[19],0.27174 µg·h/mL
same,Tmax,[20],1 h
O=C(NCCc1ccccc1)c1ccc(-c2cccc(OC3CCNCC3)c2)s1,EC50,[21],5.3 µM
CC(C)C(=O)OC[C@H]1O[C@@](C#N)(c2ccc3c(N)ncnn23)[C@H](O)[C@@H]1O [OBELDESIVIR],EC50,[22],4.16 µM
O=C(Nc1ccccc1)c1ccc(-c2ccc(OC3CCNCC3)cc2)s1,concentration at 24 h,[8],2.74 µM
same,Activity,[23],Toxic
same,AUClast,[9],8.61024 µg·h/mL
same,AUClast,[10],25.42934 µg·h/mL
same,concentration at 24 h,[11],4.43 µM
same,Activity,[24],Toxic
same,Activity,[25],Toxic
same,concentration at 24 h,[16],14.8 µM
same,Activity,[26],Non-Toxic
same,AUClast,[17],97.08613 µg·h/mL
same,concentration at 24 h,[18],2.04 µM
same,AUClast,[19],2.97311 µg·h/mL
CN(C)CCOc1ccc(/C(=C(/CCCl)c2ccccc2)c2ccccc2)cc1 [TOREMIFENE],IC50,[27],0.162 µM
